# Data published in ChEMBL document CHEMBL1124262, “Cardiotonic agents. Synthesis and inotropic activity of a series of isoquinolin-3-ol derivatives” (J Med Chem, 1988).
# How the values were obtained:
# [1] = tested on: Canis familiaris; assay: Percent change in heart rate (HR) in anesthetized open chest dogs after a iv dose of 8.75 mg/kg; type: functional, Canis lupus familiaris
# How it was run: (§1)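 Anesthetized open-chest dogs, one drug per animal. Compound is in DMF diluted to 10% in saline, or given as the HCl salt in saline. It is infused into the femoral vein by pump at 0.58-2.2 mL/min in 3-4 stepwise cumulative doses, each over 5 min after the prior peak. Readings are CF by right-ventricle strain gauge, dP/dtmax by Millar LV catheter, HR by cardiotachometer and MAP from femoral artery, as % change from predrug control.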
# [2] = tested on: Canis familiaris; assay: Percent change in left ventricular pressure (dP/dtmax) in anesthetized dog after iv administration at 8.75 mg/kg; type: functional, Canis lupus familiaris, Heart left ventricle; how it was run: as §1
# [3] = tested on: Canis familiaris; assay: Percent change in mean arterial blood pressure (MAP) in anesthetized open chest dogs iv administration at 8.75 mg/kg; type: functional, Canis lupus familiaris; how it was run: as §1
# [4] = tested on: Canis familiaris; assay: Percent increase in contractile force (CF) in anesthetized open-chest dogs iv administration of 8.75 mg/kg; type: functional, Canis lupus familiaris
# How it was run: (§2)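 Anesthetized open-chest dogs. After a right thoracotomy, contractile force was recorded by a Walton Brodie strain gauge sutured to the right ventricle at 100 g baseline tension. Compound was given iv by infusion pump into a femoral vein, one drug per animal, in three to four stepwise increasing doses. Each dose ran over 5 min, starting once the previous dose's effect peaked. Values are % increase over predrug control vs cumulative mg/kg dose.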
# [5] = tested on: Canis familiaris; assay: Percent change in heart rate (HR) in anesthetized open chest dogs after a iv dose of 3.75 mg/kg; type: functional, Canis lupus familiaris; how it was run: as §1
# [6] = tested on: Canis familiaris; assay: Percent change in left ventricular pressure (dP/dtmax) in anesthetized dog after iv administration at 3.75 mg/kg; type: functional, Canis lupus familiaris, Heart left ventricle; how it was run: as §1
# [7] = tested on: Canis familiaris; assay: Percent increase in contractile force (CF) in anesthetized open-chest dogs iv administration of 3.75 mg/kg; type: functional, Canis lupus familiaris; how it was run: as §2
# [8] = tested on: Canis familiaris; assay: Percent change in mean arterial blood pressure (MAP) in anesthetized open chest dogs iv administration at 3.75 mg/kg; type: functional, Canis lupus familiaris; how it was run: as §1
# [9] = tested on: Canis familiaris; assay: Percent change in heart rate (HR) in anesthetized open chest dogs after a iv dose of 0.375 mg/kg; type: functional, Canis lupus familiaris; how it was run: as §1
# [10] = tested on: Canis familiaris; assay: Percent increase in contractile force (CF) in anesthetized open-chest dogs iv administration of 0.375 mg/kg; type: functional, Canis lupus familiaris; how it was run: as §2
# [11] = tested on: Canis familiaris; assay: Percent change in mean arterial blood pressure (MAP) in anesthetized open chest dogs iv administration at 0.375 mg/kg; type: functional, Canis lupus familiaris; how it was run: as §1
# [12] = tested on: Canis familiaris; assay: Percent change in left ventricular pressure (dP/dtmax) in anesthetized dog after iv administration at 0.375 mg/kg; type: functional, Canis lupus familiaris, Heart left ventricle; how it was run: as §1
# [13] = tested on: Canis familiaris; assay: (§3) Percent change in heart rate (HR) in anesthetized open chest dogs after a iv dose of 0.1 mg/kg; type: functional, Canis lupus familiaris; how it was run: as §1
# [14] = tested on: Canis familiaris; assay: Percent change in heart rate (HR) in anesthetized open chest dogs after a iv dose of 1 mg/kg; type: functional, Canis lupus familiaris; how it was run: as §1
# [15] = tested on: Canis familiaris; assay: 50% increase in contractile force in one to three anesthetized dogs administered intravenously; type: functional; conditions: Canis lupus familiaris, iv
# How it was run: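 Anesthetized dogs (one to three). Compound is infused iv in three to four stepwise increasing doses, each over 5 min once the previous effect has peaked. Contractile force is recorded with a Walton Brodie strain gauge on the right ventricle. The dose (μg/kg) giving a 50% rise over control CF is read from the dose-response curve, graphically (n < 3) or by linear regression (n ≥ 3).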
# [16] = tested on: Canis familiaris; assay: Percent increase in contractile force (CF) in anesthetized open-chest dogs id administration of 1 mg/kg; type: functional, Canis lupus familiaris; conditions: route intraduodenal
# How it was run: (§4)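 Anesthetized open-chest dogs. A 10-mL bolus is injected into the duodenum through a catheter placed 2 cm distal to the pylorus. Contractile force is measured with a Walton Brodie strain gauge sutured to the right ventricle, at a baseline tension of 100 g, and monitored continuously. Results are given as % increase from predrug control against cumulative dose.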
# [17] = tested on: Canis familiaris; assay: Percent increase in contractile force (CF) in anesthetized open-chest dogs iv administration of 0.1 mg/kg; type: functional, Canis lupus familiaris; how it was run: as §1
# [18] = tested on: Canis familiaris; assay: Percent change in mean arterial blood pressure (MAP) in anesthetized open chest dogs iv administration at 1 mg/kg; type: functional, Canis lupus familiaris; how it was run: as §1
# [19] = tested on: Canis familiaris; assay: (§5) Percent change in mean arterial blood pressure (MAP) in anesthetized open chest dogs iv administration at 0.1 mg/kg; type: functional, Canis lupus familiaris; how it was run: as §1
# [20] = tested on: Canis familiaris; assay: Percent increase in left ventricular pressure (dP/dtmax) of anesthetized dog after id administration at 1 mg/kg; type: functional, Canis lupus familiaris, Heart left ventricle; conditions: route intraduodenal
# How it was run: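 Anesthetized open-chest dogs. Left ventricular pressure was measured by Millar catheter and dP/dtmax derived. Compound was given as a 10-mL bolus into the duodenum through a catheter placed 2 cm distal to the pylorus via flank incision. Dissolved in DMF diluted to 10% in saline, or as HCl salt in saline. Response is % change over predrug control, monitored continuously.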
# [21] = tested on: Canis familiaris; assay: Percent change in left ventricular pressure (dP/dtmax) in anesthetized dog after iv administration at 0.1 mg/kg; type: functional, Canis lupus familiaris, Heart left ventricle; how it was run: as §1
# [22] = target: Phosphodiesterase 3 (Homo sapiens, UniProt Q14432+Q13370); assay: Inhibition of phosphodiesterase fraction III in anesthetized open chest dogs; type: functional, Canis lupus familiaris; conditions: target entry is the homologue from another species
# How it was run: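 Enzyme is dog heart PDE-III, the third DEAE-cellulose fraction eluted at 800 mM sodium acetate. Compounds are tested at 0.01–1000 μM with 0.25 μM cAMP containing [³H]cAMP, in 0.05 M Tris-HCl pH 7.4 with 5 mM MgCl2. The reaction is stopped by heat, then snake venom converts product to adenosine. [³H]adenosine is counted by scintillation after Dowex separation. IC50 comes from ≥2 determinations, each in duplicate.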
# [23] = tested on: Canis familiaris; assay: as §3; type: functional, Canis lupus familiaris; how it was run: as §1; remark: listed apart in the source
# [24] = tested on: Canis familiaris; assay: Percent increase in contractile force (CF) in anesthetized open-chest dogs id administration of 0.100 mg/kg; type: functional, Canis lupus familiaris; conditions: dose 0.1 mg/kg; route intraduodenal; how it was run: as §4
# [25] = tested on: Canis familiaris; assay: Percent increase in contractile force (CF) in anesthetized open-chest dogs iv administration of 0.100 mg/kg; type: functional, Canis lupus familiaris; conditions: dose 0.1 mg/kg; how it was run: as §1
# [26] = tested on: Canis familiaris; assay: as §5; type: functional, Canis lupus familiaris; how it was run: as §1; remark: listed apart in the source
compound,measurement,setting,value
COc1ccc2cc(O)ncc2c1OC,Change,[1],13%
same,Increase,[2],34%
same,Change,[3],-7%
same,Increase,[4],60%
Cc1nc(O)cc2cc3c(cc12)OCO3,Change,[5],13%
same,Increase,[6],32%
same,Increase,[7],82%
same,Change,[8],-10%
COc1cc2c(C)nc(OC(C)=O)c(Br)c2cc1OC,Change,[9],15%
same,Increase,[10],117%
same,Change,[11],-33%
same,Increase,[12],60%
COc1cc2c(C)nc(O)c(C)c2cc1OC,Change,[13],15%
same,Change,[14],8%
same,ED50,[15],0.04 mg/kg
same,Increase,[16],64%
same,Increase,[17],80%
same,Change,[18],-6%
same,Change,[19],-4%
same,Increase,[20],30%
same,Increase,[21],48%
same,IC50,[22],10 µM
Cc1[nH]c(=O)c(C#N)cc1-c1ccncc1 [MILRINONE],Change,[13],15%
same,Change,[23],14%
same,Increase,[24],85%
same,Increase,[25],105%
same,Change,[26],-13%
same,Change,[19],-3%
same,Increase,[20],36%
same,Increase,[21],76%
